What was measured:
MsepCSP5 = molecular target: T1, MsepCSP5 (Mythimna separata, UniProt A0A5H2NAD7); experiment: Fluorescence competitive binding assay with the probe 1-NPN; conditions: for IC50: displacement of 1-NPN from MsepCSP5; for Ki: Ki = IC50/(1+[1-NPN]/K1-NPN); for Kd: dissociation constant (Kd) of MsepCSP5/1-NPN complex, Scatchard plot
T1 sequence (A0A5H2NAD7 1-127): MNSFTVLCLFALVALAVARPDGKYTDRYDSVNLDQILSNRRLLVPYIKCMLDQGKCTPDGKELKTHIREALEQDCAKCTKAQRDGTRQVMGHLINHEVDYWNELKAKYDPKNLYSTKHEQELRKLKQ
How it was run: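 Recombinant MsepCSP5 was expressed in E. coli BL21(DE3) as inclusion bodies, refolded, Ni-affinity purified, and His-tag cleaved with enterokinase, then dialyzed into Tris-HCl at pH 5.0 or 7.4. Protein at 2 μM in 30 mM Tris-HCl was titrated with 1-NPN (0–20 μM final). Ex 337 nm, Em 360–600 nm, 25°C. Ligand stocks were in methanol. Kd came from Scatchard plots, and Ki from IC50 corrected for 1-NPN. Three independent replicates.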

M. separata [1] = experiment: Post-RNAi Y-tube olfactometer bioassay; type: in vivo, Mythimna separata; conditions: 72 h old moths of both sexes, after RNAi
How it was run: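 Seven-day-old pupae were injected with dsMsepCSP5 (1 µl of 2.5 µg µL-1) into abdominal segments 3–4. Non-injected and dsGFP-injected pupae served as controls. Pupae were held at 25±1°C and 70±5% RH until eclosion. 72 h-old moths of both sexes were tested in the same Y-tube assay (two volatiles, 10 µl vs liquid paraffin, 10 min per moth). 30 females and 30 males per volatile.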

M. separata [2] = experiment: Y-tube olfactometer behavioral bioassay; type: in vivo, Mythimna separata; conditions: for females attracted to / preferring the volatile: female moths; for females attracted to / preferring the volatile / males attracted to / preferring the volatile: volatile vs liquid paraffin control, 10 µl volatile; for males attracted to / preferring the volatile: male moths; for behavioral response of M. separata to the volatile (in words): male and female moths
How it was run: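 Y-tube olfactometer with arms 3.0 cm × 26 cm, charcoal-filtered humidified air at 6.0 L min-1. 10 µl volatile on 10×10 mm filter paper was set against a liquid paraffin control. Three-day-old moths were isolated about 30 min beforehand, and separate olfactometers were used per sex. Each moth had 10 min to respond. Tests ran in the dark under orange light, 1–2 h after sunset, at 25±1°C and 70±5% RH. 30 females and 30 males per volatile.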

| Molecule | IC50 (MsepCSP5; IC50, pH 5.0) | IC50 (MsepCSP5; IC50, pH 7.4) | Ki (MsepCSP5; Ki, pH 5.0) | Ki (MsepCSP5; Ki, pH 7.4) | binding affinity to MsepCSP5 (in words) (MsepCSP5; pH 5.0) | also measured |
| --- | --- | --- | --- | --- | --- | --- |
| CC1=CC[C@@H](C(C)(C)O)CC1 [α -Terpineol] | 12.6 µM | 198 µM | 6.02 µM | 78.3 µM | high binding affinity |  |
| CCOC(C)=O [Ethylacetate] | 8.84 µM | 19.4 µM | 4.22 µM | 7.67 µM |  |  |
| CC/C=C\CCOC(C)=O [Cis-3-hexenyl acetate] | 13 µM | 32.4 µM | 6.22 µM | 12.8 µM |  |  |
| CCC(O)CC [3-Pentanol] | 14 µM | 29.8 µM | 6.71 µM | 11.8 µM | high binding affinity | preference of dsMsepCSP5-treated moths for the volatile (in words) (M. separata [1]): non-significant preference; females attracted to / preferring the volatile (M. separata [2]): 80% |
| C=CC(C)(O)CCC=C(C)CCC=C(C)C (mixture of isomers) [Nerolidol] | 13 µM | 18.3 µM | 6.2 µM | 7.23 µM | high binding affinity |  |
| CCCCCC(C)O (stereo not shown) [2-Heptanol] | 7.95 µM | 63 µM | 3.8 µM | 24.9 µM | high binding affinity | males attracted to / preferring the volatile (M. separata [2]): 80% |
| CC/C=C\CCO [Cis-3-hexen-1-ol] | 727 µM | 227 µM | 347 µM | 89.7 µM |  |  |
| CC(=O)/C=C/C1=C(C)CCCC1(C)C [β-Lonone] |  |  |  |  |  | Ki (MsepCSP5; pH 5.0): 2.09 µM; IC50 (MsepCSP5; pH 5.0): 4.38 µM; Ki (MsepCSP5; pH 7.4): 5.06 µM; IC50 (MsepCSP5; pH 7.4): 12.8 µM |
| CCC/C=C/C=O [Trans-2-hexenal] | 43.4 µM | 22.9 µM | 20.7 µM | 9.08 µM | moderate binding |  |
| CCCCCC=O [Hexanal] | 9.28 µM | 21.4 µM | 4.43 µM | 8.46 µM | high binding |  |
| C=C(C)[C@H]1CC=C(C)CC1 [R-(+)-Limonene] |  |  |  |  |  | Ki (MsepCSP5; pH 5.0): 5.18 µM; IC50 (MsepCSP5; pH 5.0): 10.8 µM; Ki (MsepCSP5; pH 7.4): 15 µM; IC50 (MsepCSP5; pH 7.4): 37.9 µM |
| CCCCCC [Hexane] | 18.6 µM | 14.9 µM | 8.9 µM | 5.89 µM |  |  |
| c1ccc(Nc2cccc3ccccc23)cc1 [1-NPN, N-phenyl-1-naphthylamine, reference compound] |  |  |  |  |  | Kd (MsepCSP5; pH 5.0): 2.91 µM; Kd (MsepCSP5; pH 7.4): 3.65 µM |
| Farnesene |  |  |  |  |  | Ki (MsepCSP5; pH 5.0): 35.6 µM; IC50 (MsepCSP5; pH 5.0): 74.7 µM; Ki (MsepCSP5; pH 7.4): 21.5 µM; IC50 (MsepCSP5; pH 7.4): 54.4 µM |
| C=CC(C)(O)CCC=C(C)C (stereo not shown) [Linalool] | 41.3 µM | 65.3 µM | 19.7 µM | 25.8 µM |  |  |
| CCCCCCCCCCCCCCCCCCC [Nonadecane] | 15 µM | 49.3 µM | 7.15 µM | 19.5 µM |  |  |
| CC1=CC=C(C(C)C)CC1 [α -Terpinene] |  |  |  |  |  | Ki (MsepCSP5; pH 5.0): 8.19 µM; IC50 (MsepCSP5; pH 5.0): 17.2 µM; Ki (MsepCSP5; pH 7.4): 8.77 µM; IC50 (MsepCSP5; pH 7.4): 22.2 µM |
| OC1CCCCC1 [Cyclohexanol] | 71.5 µM | 136 µM | 34.2 µM | 54 µM |  |  |
| CCCCCCCCCCCC=O [Dodecyl aldehyde] |  |  |  |  | high binding | Ki (MsepCSP5; pH 5.0): 7.17 µM; IC50 (MsepCSP5; pH 5.0): 15 µM; Ki (MsepCSP5; pH 7.4): 6.86 µM; IC50 (MsepCSP5; pH 7.4): 17.3 µM |
| Cc1ccc(C(C)C)cc1 [4-lsopropyltoluene] |  |  |  |  |  | Ki (MsepCSP5; pH 5.0): 14.4 µM; IC50 (MsepCSP5; pH 5.0): 30.2 µM; Ki (MsepCSP5; pH 7.4): 20.7 µM; IC50 (MsepCSP5; pH 7.4): 52.3 µM |
| CC1=CC[C@@](O)(C(C)C)CC1 [(-)-Terpinen-4-ol] |  |  |  |  |  | Ki (MsepCSP5; pH 5.0): 4.33 µM; IC50 (MsepCSP5; pH 5.0): 9.07 µM; Ki (MsepCSP5; pH 7.4): 13.6 µM; IC50 (MsepCSP5; pH 7.4): 34.4 µM |
| CCCCCCCCCC(C)=O [2-Undecanone] | 5.15 µM | 21.6 µM | 2.46 µM | 8.56 µM |  | behavioral response of M. separata to the volatile (in words) (M. separata [2]): no obvious preference |

The next lines start with results.

| IC50 (MsepCSP5; IC50, pH 5.0) | IC50 (MsepCSP5; IC50, pH 7.4) | Ki (MsepCSP5; Ki, pH 5.0) | Ki (MsepCSP5; Ki, pH 7.4) | binding affinity to MsepCSP5 (in words) (MsepCSP5; pH 5.0) | Molecule | also measured |
| --- | --- | --- | --- | --- | --- | --- |
| 74.3 µM | 58.3 µM | 35.5 µM | 23.1 µM |  | CCCCCCCCCCCCCCCC [Hexadecane] |  |
| 8.27 µM | 43.8 µM | 3.95 µM | 17.4 µM |  | CC1=CCC(=C(C)C)CC1 [Terpinolene] |  |
| 7.17 µM | 23.6 µM | 3.42 µM | 9.34 µM |  | CCCCCCCC [Octane] |  |
| 10.4 µM | 13.9 µM | 4.95 µM | 5.51 µM |  | CCCCCCCCCCCC(C)=O [2Tridecanone] |  |
| 15.2 µM | 47.8 µM | 7.25 µM | 18.9 µM |  | CCCCCCCCCCCCCCCCCCCC [Eicosane] |  |
| 17 µM | 34.2 µM | 8.1 µM | 13.5 µM | high binding affinity | CCC/C=C/CO [Trans-2-hexen-1-ol] |  |
| 21.7 µM | 20.8 µM | 10.4 µM | 8.22 µM |  | CCCCCCCCCCCCCC [Tetradecane] |  |
| 9.13 µM | 16.2 µM | 4.36 µM | 6.43 µM | high binding affinity | C=CC(O)CCCCC (stereo not shown) [1-Octen-3-ol] | preference of dsMsepCSP5-treated moths for the volatile (in words) (M. separata [1]): non-significant preference |
| 9.31 µM | 14.6 µM | 4.45 µM | 5.79 µM | high binding affinity | CC12CCC(CC1)C(C)(C)O2 [Eucalyptol] |  |
| 10.8 µM | 47.5 µM | 5.18 µM | 18.8 µM |  | COC(=O)c1ccccc1 [Methyl benzoate] | females attracted to / preferring the volatile (M. separata [2]): 70%; behavioral response of M. separata to the volatile (in words) (M. separata [2]): strong positive responses; males attracted to / preferring the volatile (M. separata [2]): 67% |
| 478 µM | 522 µM | 228 µM | 207 µM |  | CCCCCCCCCCCCC [Tridecane] |  |

Source: paper PMC6299372 (International Journal of Biological Sciences, 2018)
